In ChEMBL document CHEMBL1147710, “Synthesis of (2E)-3-{2-[(substituted benzyl)oxy]phenyl}acrylaldehydes as novel anti-inflammatory agents” (Bioorg Med Chem Lett, 2006):

Legend:
Neutrophil [1] = experiment: Inhibition of fMLP-induced superoxide formation in Sprague-Dawley rat neutrophil at 30 uM; type: functional
Procedure, shortened: (§1)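 Rat (Sprague Dawley) neutrophils were stimulated with fMLP (0.3 µM) plus cytochalasin B (5 µg/mL). Superoxide formed was reported as nmol/10⁶ cells/30 min and percent inhibition versus control. IC50 was derived from the […] concentration series. N = 3.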

Neutrophil [2] = experiment: Formation of PMA-induced superoxide in Sprague-Dawley rat neutrophil at 10 uM per 10^6 cells after 30 min; type: functional
Procedure, shortened: (§2)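 Superoxide generation by rat (Sprague Dawley) neutrophils stimulated with PMA at 3 nM. Test range 1–30 µM. Readout is superoxide formed in nmol/10⁶ cells/30 min, with percent inhibition versus control. N = 3.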

Neutrophil [3] = experiment: Formation of fMLP-induced superoxide in Sprague-Dawley rat neutrophil at 30 uM per 10^6 cells after 30 min; type: functional; procedure, shortened: as §1
Neutrophil [4] = experiment: Inhibition of fMLP-induced superoxide formation in Sprague-Dawley rat neutrophil; type: functional, cell-based; procedure, shortened: as §1
Neutrophil [5] = experiment: Inhibition of fMLP-induced superoxide formation in Sprague-Dawley rat neutrophil at 10 uM; type: functional; procedure, shortened: as §1
Neutrophil [6] = experiment: Inhibition of PMA-induced superoxide formation in Sprague-Dawley rat neutrophil at 30 uM; type: functional; procedure, shortened: as §2
Neutrophil [7] = experiment: Formation of PMA-induced superoxide in Sprague-Dawley rat neutrophil at 30 uM per 10^6 cells after 30 min; type: functional; procedure, shortened: as §2
Neutrophil [8] = experiment: Inhibition of fMLP-induced superoxide formation in Sprague-Dawley rat neutrophil at 3 uM; type: functional; procedure, shortened: as §1
Neutrophil [9] = experiment: Formation of fMLP-induced superoxide in Sprague-Dawley rat neutrophil at 3 uM per 10^6 cells after 30 min; type: functional; procedure, shortened: as §1
Neutrophil [10] = experiment: Inhibition of PMA-induced superoxide formation in Sprague-Dawley rat neutrophil at 10 uM; type: functional; procedure, shortened: as §2
Neutrophil [11] = experiment: Formation of fMLP-induced superoxide in Sprague-Dawley rat neutrophil at 10 uM per 10^6 cells after 30 min; type: functional; procedure, shortened: as §1
Neutrophil [12] = experiment: Formation of PMA-induced superoxide in Sprague-Dawley rat neutrophil at 1 uM per 10^6 cells after 30 min; type: functional; procedure, shortened: as §2
Neutrophil [13] = experiment: Inhibition of PMA-induced superoxide formation in Sprague-Dawley rat neutrophil at 1 uM; type: functional; procedure, shortened: as §2
Neutrophil [14] = experiment: Inhibition of PMA-induced superoxide formation in Sprague-Dawley rat neutrophil at 3 uM; type: functional; procedure, shortened: as §2
Neutrophil [15] = experiment: Inhibition of fMLP-induced superoxide formation in Sprague-Dawley rat neutrophil at 5 uM; type: functional
Neutrophil [16] = experiment: Formation of PMA-induced superoxide in Sprague-Dawley rat neutrophil at 3 uM per 10^6 cells after 30 min; type: functional; procedure, shortened: as §2
Neutrophil [17] = experiment: Inhibition of PMA-induced superoxide formation in Sprague-Dawley rat neutrophil; type: functional, cell-based; procedure, shortened: as §2
Neutrophil [18] = experiment: Formation of fMLP-induced superoxide in Sprague-Dawley rat neutrophil at 5 uM per 10^6 cells after 30 min; type: functional
Neutrophil [19] = experiment: Increase in cAMP level in Sprague-Dawley rat neutrophil; type: functional, cell-based
Procedure, shortened: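 Neutrophils were treated for 10 min with the indicated concentrations, with DMSO giving the basal level. Cellular cAMP was measured by enzyme immunoassay kit. Values are means SD of three experiments.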

Neutrophil [20] = experiment: Inhibition of fMLP-induced superoxide formation in Sprague-Dawley rat neutrophil at 1 uM; type: functional; procedure, shortened: as §1
Neutrophil [21] = experiment: Formation of fMLP-induced superoxide in Sprague-Dawley rat neutrophil at 1 uM per 10^6 cells after 30 min; type: functional; procedure, shortened: as §1

SMILES | IC50 (Neutrophil [4]) | inhibition at 30 µM (Neutrophil [1]) | Activity (Neutrophil [2]) | Activity (Neutrophil [3]) | inhibition at 10 µM (Neutrophil [5]) | inhibition at 30 µM (Neutrophil [6]) | Activity (Neutrophil [7]) | inhibition at 3 µM (Neutrophil [8]) | Activity (Neutrophil [9]) | inhibition at 10 µM (Neutrophil [10]) | Activity (Neutrophil [11]) | also measured
CN1CCN(CCCN2c3ccccc3Sc3ccc(C(F)(F)F)cc32)CC1 [TRIFLUOPERAZINE] | 6.6 µM |  |  |  | 79.5% |  |  | 1.7% | 2.8 nmol | 83.3% | 0.54 nmol | Activity (Neutrophil [12]): 5.48 nmol; inhibition at 1 µM (Neutrophil [13]): 27.6%; inhibition at 3 µM (Neutrophil [14]): 55.4%; inhibition at 5 µM (Neutrophil [15]): 24.2%; Activity (Neutrophil [16]): 3.4 nmol; IC50 (Neutrophil [17]): 2.7 µM; Activity (Neutrophil [18]): 2.1 nmol
O=C/C=C/c1ccccc1OCc1ccc(Cl)cc1Cl |  | 39.9% | 9.29 nmol | 1.76 nmol | 24.4% | -29.8% | 9.84 nmol |  |  | -22.7% | 2.16 nmol | 
O=C/C=C/c1ccccc1OCc1cccc(Cl)c1Cl |  | 39.9% | 6.72 nmol | 1.75 nmol | 17.4% | 17.3% | 6.29 nmol |  |  | 11.2% | 2.39 nmol | 
O=C/C=C/c1ccccc1OCc1c(Cl)cccc1Cl |  | 46.8% | 11.4 nmol | 1.54 nmol | 40.3% | -59.2% | 12 nmol |  |  | -50.6% | 1.71 nmol | 
COc1ccc(OCc2ccccc2Cl)c(/C=C/C=O)c1 |  | 40.9% | 8.94 nmol | 1.69 nmol | 34.3% | -26.9% | 9.63 nmol |  |  | -17.5% | 1.89 nmol | 
O=C/C=C/c1ccccc1OCc1ccc(Cl)cc1 | 7.4 µM | 86.9% | 9.41 nmol | 0.37 nmol | 63.1% | -22% | 9.26 nmol | 22.4% | 2.23 nmol | -23.9% | 1.05 nmol | 
COc1ccc(OCc2ccc(Cl)cc2)c(/C=C/C=O)c1 |  | 33.4% | 9.39 nmol | 1.9 nmol | 27.1% | -25.5% | 9.55 nmol |  |  | -23.3% | 2.1 nmol | 
COc1ccc(OCc2ccc(Cl)cc2)c(/C=C/C=N/O)c1 |  | 31.6% | 11.9 nmol | 2.41 nmol | 27.9% | -132% | 12.1 nmol |  |  | -124% | 2.53 nmol | 

Further molecules by falling IC50 (Neutrophil [4]), results first:

IC50 (Neutrophil [4]) | SMILES | inhibition at 30 µM (Neutrophil [1]) | Activity (Neutrophil [2]) | Activity (Neutrophil [3]) | inhibition at 10 µM (Neutrophil [5]) | inhibition at 30 µM (Neutrophil [6]) | Activity (Neutrophil [7]) | inhibition at 3 µM (Neutrophil [8]) | Activity (Neutrophil [9]) | inhibition at 10 µM (Neutrophil [10]) | Activity (Neutrophil [11]) | also measured
15.6 µM | O=Cc1ccccc1OCc1ccccc1 | 60.8% |  | 0.62 nmol | 40.6% |  |  | 36.1% | 1.01 nmol |  | 0.86 nmol | Activity (Neutrophil [19]): Dose-dependent effect
11 µM | Cc1ccc(COc2ccccc2/C=C/C=O)cc1 | 73.2% | 8.53 nmol | 0.78 nmol | 45.1% | -25.8% | 9.51 nmol | 21.9% | 2.24 nmol | -13.2% | 1.57 nmol | 
9.5 µM | COc1ccc(OCc2ccccc2Cl)c(/C=C/C=N/O)c1 | 77.7% | 5.27 nmol | 0.78 nmol | 40.4% | -44.4% | 7.62 nmol | 29.5% | 2.45 nmol | 1.5% | 2.09 nmol | 
6.4 µM | O=C/C=C/c1ccccc1OCc1ccccc1 | 83.2% | 8.61 nmol | 0.48 nmol | 63.7% | -23.6% | 9.39 nmol | 31.8% | 1.96 nmol | -13.5% | 1.05 nmol | 
5.9 µM | O=C/C=C/c1ccccc1OCc1cccc(Cl)c1 | 88% | 9.85 nmol | 0.34 nmol | 65.7% | -18.7% | 9.06 nmol | 31.2% | 2 nmol | -30.1% | 0.99 nmol | 
4.5 µM | O=C/C=C/c1ccccc1OCc1cccc(F)c1 | 83.9% | 8.07 nmol | 0.46 nmol | 73% | -23.7% | 9.38 nmol | 40.3% | 1.7 nmol | -6.2% | 0.76 nmol | 
4.4 µM | O=C/C=C/c1ccccc1OCc1ccccc1Cl | 89.7% | 9.86 nmol | 0.29 nmol | 71.4% | -10.9% | 8.39 nmol | 40.1% | 1.69 nmol | -30.1% | 0.82 nmol | 
4.3 µM | COc1ccc(OCc2ccccc2)c(/C=C/C=N/O)c1 | 86% | 4.97 nmol | 0.48 nmol | 70% | -29.4% | 6.9 nmol | 41.9% | 2.03 nmol | 7.6% | 1.05 nmol | 
4.3 µM | O=C/C=C/c1ccccc1OCc1ccc(Cl)c(Cl)c1 |  | 7.77 nmol |  | 79.8% | -51.1% | 11.4 nmol | 29.4% | 2.03 nmol | 1.9% | 0.6 nmol | inhibition at 1 µM (Neutrophil [20]): 11.7%; Activity (Neutrophil [21]): 2.56 nmol
4.2 µM | COc1ccc(OCc2cccc(Cl)c2)c(/C=C/C=O)c1 |  | 10.3 nmol |  | 77.7% | -31.2% | 9.96 nmol | 36.8% | 1.82 nmol | -35.7% | 0.67 nmol | inhibition at 1 µM (Neutrophil [20]): 11.4%; Activity (Neutrophil [21]): 2.54 nmol
3.8 µM | COc1ccc(COc2ccccc2/C=C/C=O)cc1 | 88.2% | 9.45 nmol | 0.33 nmol | 71.3% | -22.2% | 9.28 nmol | 44.6% | 1.58 nmol | -24.5% | 0.81 nmol | 
3.3 µM | O=C/C=C/c1ccccc1OCc1ccccc1F | 87.6% | 9.45 nmol | 0.35 nmol | 75.1% | -29.4% | 9.82 nmol | 47.5% | 1.48 nmol | -24.1% | 0.72 nmol | 
2.6 µM | COc1ccc(OCc2ccccc2)c(/C=C/C=O)c1 |  | 9.42 nmol |  | 81.2% | -20.9% | 9.19 nmol | 52.2% | 1.37 nmol | -24% | 0.53 nmol | inhibition at 1 µM (Neutrophil [20]): 26.7%; Activity (Neutrophil [21]): 2.09 nmol
